Results published in ChEMBL document CHEMBL4219124, “Alleviating CYP and hERG liabilities by structure optimization of dihydrofuran-fused tricyclic benzo[d]imidazole series - Potent, selective and orally efficacious microsomal prostaglandin E synthase-1 (mPGES-1) inhibitors: Part-2” (Bioorg Med Chem Lett, 2018).

What was measured:
[1] = Protein binding in dog plasma at 10 uM after 5 hrs by equilibrium dialysis based LC-MS/MS analysis; assay type: ADME, cell-free, Canis lupus familiaris; conditions: read-out: PPB (converted)
Method in brief: (§1)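 Equilibrium dialysis at 10 μM compound; result expressed as percent bound.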

[2] = Cmax in Dunkin-Hartley guinea pig at 10 mg/kg, po; assay type: ADME, organism-based, Cavia porcellus; design: dose 10 mg/kg, route oral; conditions: in vivo
Method in brief: (§2)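 Single oral dose of 10 mg/kg. Cmax and AUC0-24 taken from the oral arm. Rat: male Sprague-Dawley, dosed in 0.5% methylcellulose suspension, mean ± SD (n = 3). Guinea pig: 20% NMP + 0.5% MC suspension, mean ± SD (n = 3). Dog and cynomolgus monkey: 2.5 μL/mL Tween 80 + 0.5 (w/v) MC suspension.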

[3] = AUC (0 to 24 hrs) in cynomolgus monkey at 10 mg/kg, po; assay type: ADME, organism-based, Macaca fascicularis; design: time < 24 hr, dose 10 mg/kg, route oral; conditions: in vivo; method in brief: as §2
[4] = Clearance in cynomolgus monkey at 1 mg/kg, iv; assay type: ADME, organism-based, Macaca fascicularis; conditions: in vivo
Method in brief: (§3)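 Intravenous dose of 1 mg/kg; clearance and Vz derived from the i.v. arm. Rat (male Sprague-Dawley) vehicle 20% NMP + 20% ethanol + 60% PEG 200, mean ± SD (n = 3). Dog vehicle 20% NMP + 20% EtOH + 10% PG + 50% PEG 200:water (3:2). Monkey vehicle 10% NMP + 10% ethanol + 10% PEG + 70% PEG200:water (3:2).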

[5] = Ratio of drug uptake in brain to plasma of Beagle dog at 10 mg/kg, po; assay type: ADME, organism-based, Canis lupus familiaris; conditions: read-out: BPR
[6] = target: T1, Nuclear receptor subfamily 1 group I member 2 (Homo sapiens, UniProt O75469); assay: Activation of human PXR at 10 uM relative to rifampicin; assay type: ADME
T1 sequence (O75469 whole entry): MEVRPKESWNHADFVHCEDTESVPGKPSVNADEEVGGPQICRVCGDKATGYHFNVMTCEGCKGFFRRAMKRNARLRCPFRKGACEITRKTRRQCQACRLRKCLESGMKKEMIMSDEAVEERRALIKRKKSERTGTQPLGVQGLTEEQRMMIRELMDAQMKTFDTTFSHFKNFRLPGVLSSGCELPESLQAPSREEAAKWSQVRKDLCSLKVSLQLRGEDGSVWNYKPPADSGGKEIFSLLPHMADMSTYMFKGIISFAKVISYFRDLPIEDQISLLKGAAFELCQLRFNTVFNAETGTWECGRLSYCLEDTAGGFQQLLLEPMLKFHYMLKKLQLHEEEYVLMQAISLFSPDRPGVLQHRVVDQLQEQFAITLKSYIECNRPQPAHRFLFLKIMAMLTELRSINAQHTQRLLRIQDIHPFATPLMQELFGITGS
Method in brief: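 Activation of human PXR with test compound at 10 µM, expressed relative to the rifampicin effect.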

[7] = Oral bioavailability in cynomolgus monkey at 10 mg/kg; assay type: ADME, organism-based, Macaca fascicularis; conditions: in vivo
Method in brief: (§4)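 Plasma PK after 1 mg/kg i.v. and 10 mg/kg p.o.; %F from both routes. Rat: male Sprague-Dawley, oral 0.5% methylcellulose suspension, i.v. 20% NMP/20% ethanol/60% PEG 200, n = 3. Dog oral: Tween 80 2.5 μL/mL + 0.5% MC suspension. Monkey oral: same Tween/MC suspension; i.v. 10% NMP/10% ethanol/10% PEG/70% PEG200-water premix.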

[8] = AUC (0 to 24 hrs) in Dunkin-Hartley guinea pig at 10 mg/kg, po; assay type: ADME, organism-based, Cavia porcellus; design: time < 24 hr, dose 10 mg/kg, route oral; conditions: in vivo; method in brief: as §2
[9] = Half life in cynomolgus monkey at 10 mg/kg, po; assay type: ADME, organism-based, Macaca fascicularis; conditions: in vivo
Method in brief: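 Half-life calculated from plasma profiles after oral dosing at 10 mg/kg. Rat: male Sprague-Dawley, 0.5% methylcellulose suspension, n = 3. Dog and cynomolgus monkey: Tween 80 (2.5 μL/mL) + 0.5 (w/v) MC suspension.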

[10] = Protein binding in cynomolgus monkey plasma at 10 uM after 5 hrs by equilibrium dialysis based LC-MS/MS analysis; assay type: ADME, cell-free, Macaca fascicularis; conditions: read-out: PPB (converted); method in brief: as §1
[11] = Tmax in Dunkin-Hartley guinea pig at 10 mg/kg, po; assay type: ADME, organism-based, Cavia porcellus; conditions: in vivo
Method in brief: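 Tmax from oral 10 mg/kg dosing. Rat: male Sprague-Dawley, 0.5% MC suspension, n = 3. Guinea pig: 20% NMP + 0.5% MC suspension, n = 3. Dog and monkey: 2.5 μL/mL Tween 80 + 0.5% MC suspension.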

[12] = Drug uptake in brain of Dunkin-Hartley guinea pig LPS-induced hyperalgesia pain model at 10 mg/kg, po administered 2 hrs prior to LPS challenge measured 7 hrs post dose; assay type: ADME, organism-based, Cavia porcellus; conditions: read-out: Drug uptake
Method in brief: (§5)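 Guinea pigs received compound orally, once daily, at 10, 30 or 100 mg/kg, 2 h before LPS was injected into the plantar surface of the right paw. Saline-injected animals served as the comparison for thermal hyperalgesia. Plasma and brain drug levels taken 7 h after dosing, mean of n = 6–9 per group, from a single experiment.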

Cavia porcellus = assay: Analgesic activity in Dunkin-Hartley guinea pig MIA-induced osteoarthritic pain model assessed as reversal of incapacitance administered orally on day 3 measured 6 to 7 hrs post dose; assay type: functional
Method in brief: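 Day 0: monoiodoacetate injected into the right shoulder joint of guinea pigs; saline-injected animals as comparison. Day 3: compound given orally at 100, 250 or 500 mg/kg, and weight-bearing incapacitance on the injected forelimb measured. Plasma sampled at the PD time point, n = 6–8 per group, single experiment.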

[13] = Plasma concentration in Dunkin-Hartley guinea pig LPS-induced hyperalgesia pain model at 30 mg/kg, po administered 2 hrs prior to LPS challenge measured 7 hrs post dose; assay type: ADME, organism-based, Cavia porcellus
Method in brief: (§6)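 Guinea pigs dosed orally at 10, 30 or 100 mg/kg 2 h before intraplantar LPS in the right hind paw; thermal hyperalgesia scored. Plasma (ng/mL) and brain (ng/g) levels taken 7 h post dose; brain/plasma ratio computed. Means of 6–9 animals per group, single experiment.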

[14] = Oral bioavailability in Beagle dog at 10 mg/kg; assay type: ADME, organism-based, Canis lupus familiaris; conditions: Beagle, in vivo; method in brief: as §4
[15] = Ratio of plasma concentration in Dunkin-Hartley guinea pig LPS-induced hyperalgesia pain model to IC50 for mPGES1 in human whole blood; assay type: ADME; conditions: in vivo
[16] = Plasma concentration in Dunkin-Hartley guinea pig MIA-induced osteoarthritic pain model at 500 mg/kg, po measured 2 hrs post dose; assay type: ADME, organism-based, Cavia porcellus
Method in brief: (§7)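 Intra-articular MIA into the right shoulder joint on day 0; oral dosing at 100, 250 or 500 mg/kg on day 3, incapacitance (forelimb weight bearing) measured. Plasma concentration sampled 2 h post dose. Means of 6–8 animals per group, single experiment.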

[17] = Drug uptake in brain of Dunkin-Hartley guinea pig LPS-induced hyperalgesia pain model at 30 mg/kg, po administered 2 hrs prior to LPS challenge measured 7 hrs post dose; assay type: ADME, organism-based, Cavia porcellus; conditions: read-out: Drug uptake; method in brief: as §5
[18] = Ratio of plasma concentration in Dunkin-Hartley guinea pig MIA-induced osteoarthritic pain model to IC50 for mPGES1 in guinea pig whole blood; assay type: ADME; conditions: in vivo
[19] = AUC (0 to 24 hrs) in Beagle dog at 10 mg/kg, po; assay type: ADME, organism-based, Canis lupus familiaris; design: dose 10 mg/kg, time < 24 hr, route oral; conditions: Beagle, in vivo; method in brief: as §2
[20] = Clearance in Beagle dog at 1 mg/kg, iv; assay type: ADME, organism-based, Canis lupus familiaris; conditions: in vivo; method in brief: as §3
[21] = Ratio of drug uptake in brain to plasma of Dunkin-Hartley guinea pig LPS-induced hyperalgesia pain model at 10 mg/kg, po administered 2 hrs prior to LPS challenge measured 7 hrs post dose; assay type: ADME, organism-based, Cavia porcellus; conditions: brain and plasma, read-out: BPR; method in brief: as §6
[22] = Plasma concentration in Dunkin-Hartley guinea pig MIA-induced osteoarthritic pain model at 100 mg/kg, po measured 2 hrs post dose; assay type: ADME, organism-based, Cavia porcellus; method in brief: as §7

fraction unbound at 5 h, 10 µM [1] | Cmax [2] [ng/mL] | AUC(0-t) at 24 h [3] [ng·h/mL] | clearance [4] [mL/min/kg] | Kp [5] | Activity [6] [%] | bioavailability [7] [%] | AUC(0-t) at 24 h [8] [ng·h/mL] | half-life [9] [h] | fraction unbound at 5 h, 10 µM [10] | Tmax [11] [h] | bioavailability [14] [%] | AUC(0-t) at 24 h [19] [ng·h/mL] | clearance [20] [mL/min/kg] | Compound | other results
0.008 | 91 | 3670 | 8.5 | 0.32 | 46 | 21 | 639 | 5.3 | 0.005 | 12 | – | – | – | CC1(C)Cc2c(c(C(=O)Nc3ccc(C(F)(F)F)cn3)cc3nc(Nc4c(Cl)cccc4Cl)[nH]c23)O1 | –
0.009 | 361 | – | – | 0.72 | 34 | – | 4120 | 6.45 | 0.0052 | 2 | 15 | 8240 | 1.61 | CC1(C)Cc2c(c(C(=O)Nc3ccc(F)c(C(F)(F)F)c3)cc3nc(Nc4c(F)cccc4Cl)[nH]c23)O1 | concentration at 7 h [12]: 96 ng/g; Activity (Cavia porcellus): Dose-dependent effect; ED50 (Cavia porcellus; po): 106 mg/kg; concentration at 7 h [13]: 145 ng/mL; Ratio [15]: 5; concentration at 2 h [16]: 3.54 µM; concentration at 7 h [17]: 87 ng/g; Ratio [18]: 7; Kp at 7 h [21]: 1.02; concentration at 2 h [22]: 678 ng/mL
0.003 | 80 | 7510 | 1.6 | – | 57 | 11 | 408 | 12 | – | 1 | 40 | 12900 | 3.5 | Cc1cccc(Cl)c1Nc1nc2cc(C(=O)Nc3cc(C(F)(F)F)ccc3F)c3c(c2[nH]1)CC(C)(C)O3 | –
